How the values were obtained:
Rattus norvegicus [1] = species on record: Rattus norvegicus; experiment: Inhibition of acetyl-CoA carboxylase in rat skeletal muscle by HPLC at 10 uM; format: tissue-based; conditions: Muscle tissue
How it was run: (§1)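 Biotinylated enzyme bound on a streptavidin column, eluted with 5 mM biotin, and protein quantified by Bradford. Buffer was 50 mM HEPES pH 7.5, 20 mM MgCl₂, 10 mM tripotassium citrate, 0.075% BSA, 2 mM ATP, 1 mM acetyl-CoA and 17.6 mM NaHCO₃, stopped with 10% perchloric acid. HPLC read-out measured acetyl-CoA loss and/or malonyl-CoA formation.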

[2] = Inhibition of acetyl-CoA carboxylase in rat skeletal muscle by HPLC; format: tissue-based, Muscle tissue
[3] = (§2) Inhibition of acetyl-CoA carboxylase in rat skeletal muscle by HPLC at 1 uM/L; format: tissue-based, Muscle tissue; how it was run: as §1
Rattus norvegicus [4] = species on record: Rattus norvegicus; experiment: as §2; format: tissue-based; conditions: Muscle tissue; how it was run: as §1
Rattus norvegicus [5] = species on record: Rattus norvegicus; experiment: Inhibition of acetyl-CoA carboxylase in rat skeletal muscle by HPLC at 5 uM; format: tissue-based; conditions: Muscle tissue; how it was run: as §1
[6] = Membrane permeability at pH 6.8 by PAMPA; format: ADME; conditions: read-out: permeability
Mus musculus = experiment: Reduction in respiratory quotient in ip dosed C57BL/6J mouse administered once a day for 8 days measured after 24 hrs of day 7 acclimatization in presence of high carbohydrate; format: functional, organism-based
How it was run: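 C57BL/6J mice aged 7–8 weeks on normal chow (carbohydrate 64%, fat 7%, protein 20%), n = 8 per group, got vehicle or 30 or 60 mg/kg ip once daily for 8 days. After 24 h cage acclimatization from day 7, O₂ consumption and CO₂ production were recorded immediately post-dose. The first 30 min were excluded, and RQ was averaged over the initial 8 h and compared by Student's t test.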

| inhibition (Rattus norvegicus [1]) | IC50 [2] | SMILES | also measured |
| --- | --- | --- | --- |
| > 90% | 6 nM | CCCC(=O)Nc1ccc2c(c1)C(=O)CC1(CCN(C(=O)c3cc(-c4ccccc4)nc(-c4ccccc4)c3)CC1)O2 |  |
| > 90% | 2 nM | Cc1cc2c(cc1N1CCOCC1)C(=O)CC1(CCN(C(=O)c3cc(-c4ccccc4)nc(-c4ccccc4)c3)CC1)O2 |  |
| 7% |  | O=C1CC2(CCN(C(=O)N3c4ccccc4CCc4ccccc43)CC2)Oc2ccc(N3CCOCC3)cc21 |  |
|  |  | O=C1CC2(CCN(C(=O)N3c4ccccc4Oc4ccccc43)CC2)Oc2cc(N3CCOCC3)ccc21 | IC50 [3]: 208 nM |
|  |  | COc1cc(C(=O)N2CCC3(CC2)CC(=O)c2cc(Nc4ccnn4C)ccc2O3)nc2c(OC)cccc12 | inhibition (Rattus norvegicus [4]): 100% |
|  |  | O=C1CC2(CCN(C(=O)N3c4ccccc4Oc4ccccc43)CC2)Oc2ccc(N3CCCC3=O)cc21 | IC50 [3]: 236 nM |
|  |  | O=C1CC2(CCN(C(=O)N3c4ccccc4Oc4ccccc43)CC2)Oc2ccccc21 | inhibition (Rattus norvegicus [5]): 51% |
| > 90% | 27 nM | CN1CCN(c2ccc3c(c2)OC2(CCN(C(=O)c4cc(-c5ccccc5)nc(-c5ccccc5)c4)CC2)CC3=O)CC1 |  |
| 16% |  | O=C1CC2(CCN(C(=O)N3c4ccccc4Sc4ccccc43)CC2)Oc2ccccc21 |  |
| > 90% | 14 nM | O=C1CC2(CCN(C(=O)c3cc(-c4ccccc4)nc(-c4ccccc4)c3)CC2)Oc2ccc(N3CCCC3=O)cc21 | Papp [6]: 26.8 ×10⁻⁶ cm/s; Activity (Mus musculus): Dose-dependent effect |
| 64% |  | O=C1CC2(CCN(C(=O)N3c4ccccc4Sc4ccccc43)CC2)Oc2ccc(N3CCOCC3)cc21 |  |
| > 90% | 26 nM | O=C1CC2(CCN(C(=O)c3cc(-c4ccccc4)nc(-c4ccccc4)c3)CC2)Oc2cc(N3CCOCC3)ccc21 |  |
| > 90% |  | O=C(c1c2ccccc2cc2ccccc12)N1CCC(N2CCC[C@@H](C(=O)N3CCOCC3)C2)CC1 |  |
|  |  | COc1cc(C(=O)N2CCC3(CC2)CC(=O)c2cc(-c4nc[nH]n4)ccc2O3)nc2c(OC)cccc12 | inhibition (Rattus norvegicus [4]): 100% |
| > 90% | 1200 nM | O=C1CC2(CCN(C(=O)c3cc(-c4ccccc4)nc(-c4ccccc4)c3)CC2)Oc2ccccc21 |  |
|  |  | CCCC(=O)Nc1ccc2c(c1)C(=O)CC1(CCN(C(=O)N3c4ccccc4Oc4ccccc43)CC1)O2 | IC50 [3]: 101 nM |
| 83% |  | CCCC(=O)N(C)c1ccc2c(c1)C(=O)C(C)(C)C1(CCN(C(=O)c3cc(-c4ccccc4)nc(-c4ccccc4)c3)CC1)O2 |  |
|  |  | O=C1CC2(CCN(C(=O)N3c4ccccc4Oc4ccccc43)CC2)Oc2ccc(N3CCOCC3)cc21 | IC50 [3]: 99 nM |
| 48% |  | CCCC(=O)Nc1ccc2c(c1)C(=O)CC1(CCN(C(=O)N3c4ccccc4Sc4ccccc43)CC1)O2 |  |
| > 90% | 61 nM | CC(=O)N[C@H](C)C#Cc1ccc2c(c1)C(=O)CC1(CCN(C(=O)c3cc(-c4ccccc4)nc(-c4ccccc4)c3)CC1)O2 |  |
| > 90% | 61 nM | O=C1CC2(CCN(C(=O)c3cc(-c4ccccc4)nc(-c4ccccc4)c3)CC2)Oc2cc(N3CCCC3)ccc21 |  |
| > 90% | 6 nM | O=C1CC2(CCN(C(=O)c3cc(-c4ccccc4)nc(-c4ccccc4)c3)CC2)Oc2ccc(N3CCOCC3)cc21 |  |
| > 90% | 59 nM | CC1COCC(C)N1c1ccc2c(c1)OC1(CCN(C(=O)c3cc(-c4ccccc4)nc(-c4ccccc4)c3)CC1)CC2=O (centres undefined) |  |
| 44% |  | CC1(C)C(=O)c2ccccc2OC12CCN(C(=O)c1cc(-c3ccccc3)nc(-c3ccccc3)c1)CC2 |  |
| 4% |  | CCCC(=O)Nc1ccc2c(c1)C(=O)CC1(CCN(C(=O)N3c4ccccc4CCc4ccccc43)CC1)O2 |  |
| > 90% | 36 nM | O=C1CC2(CCN(C(=O)c3cc(-c4ccccc4)nc(-c4ccccc4)c3)CC2)Oc2cc(N3CCCCC3)ccc21 |  |

— ChEMBL document CHEMBL1143266, “Synthesis of spiro[chroman-2,4'-piperidin]-4-one derivatives as acetyl-CoA carboxylase inhibitors” (Bioorg Med Chem Lett, 2009)
